≈ marks a conversion by molar mass, not a printed value.
How the values were obtained:
Bacillus subtilis = assay: Antibacterial activity against Bacillus subtilis after 24 hrs by two-fold serial dilution assay; type: functional
In short: (§1)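 Twofold serial broth dilution following NCCLS guidance, with Chloromycin, Norfloxacin and Fluconazole as positive controls. MIC in μM is the lowest concentration giving complete inhibition of visible bacterial or fungal growth.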

Micrococcus luteus = assay: Antibacterial activity against Micrococcus luteus ATCC 4698 after 24 hrs by two-fold serial dilution assay; type: functional, NCTC 2665; in short: as §1
Staphylococcus aureus [1] = assay: Antibacterial activity against Staphylococcus aureus ATCC 25923 after 24 hrs by two-fold serial dilution assay; type: functional; in short: as §1
Escherichia coli [2] = assay: Antibacterial activity against Escherichia coli JM109 after 24 hrs by two-fold serial dilution assay; type: functional; in short: as §1
Escherichia coli [3] = assay: Antibacterial activity against Escherichia coli DH52 after 24 hrs by two-fold serial dilution assay; type: functional; in short: as §1
Pseudomonas aeruginosa = assay: Antibacterial activity against Pseudomonas aeruginosa after 24 hrs by two-fold serial dilution assay; type: functional; in short: as §1
Proteus vulgaris = assay: Antibacterial activity against Bacillus proteus ATCC 13315 after 24 hrs by two-fold serial dilution assay; type: functional; in short: as §1
Pichia norvegensis = assay: Antifungal activity against Candida mycoderma after 24 hrs by two-fold serial dilution assay; type: functional; in short: as §1
Cyberlindnera jadinii = assay: Antifungal activity against Candida utilis after 24 hrs by two-fold serial dilution assay; type: functional; in short: as §1
Saccharomyces cerevisiae = assay: Antifungal activity against Saccharomyces cerevisiae after 24 hrs by two-fold serial dilution assay; type: functional; in short: as §1
Aspergillus flavus = assay: Antifungal activity against Aspergillus flavus after 24 hrs by two-fold serial dilution assay; type: functional; in short: as §1
Candida albicans = assay: Antifungal activity against Candida albicans ATCC 76615 after 24 hrs by two-fold serial dilution assay; type: functional; in short: as §1
Staphylococcus aureus [4] = assay: Antibacterial activity against methicillin-resistant Staphylococcus aureus N315 after 24 hrs by two-fold serial dilution assay; type: functional
Shigella dysenteriae = assay: Antibacterial activity against Shigella dysenteriae after 24 hrs by two-fold serial dilution assay; type: functional
Salmonella typhi = assay: Antibacterial activity against Bacillus typhi after 24 hrs by two-fold serial dilution assay; type: functional, Salmonella enterica subsp. enterica serovar Typhi
[5] = Staphylococcus aureus, ATCC 25923, 24 h, read-out: MIC
[6] = Escherichia coli, DH52, 24 h, read-out: MIC
[7] = Saccharomyces cerevisiae, 24 h, read-out: MIC
[8] = Staphylococcus aureus, N315, 24 h, read-out: MIC
[9] = Bacillus subtilis, 24 h, read-out: MIC
[10] = Micrococcus luteus, NCTC 2665, 24 h, read-out: MIC
[11] = Escherichia coli, JM109, 24 h, read-out: MIC
[12] = Shigella dysenteriae, 24 h, read-out: MIC
[13] = Pseudomonas aeruginosa, 24 h, read-out: MIC
[14] = Salmonella enterica, 24 h, read-out: MIC
[15] = Proteus vulgaris, ATCC 13315, 24 h, read-out: MIC
[16] = Pichia norvegensis, 24 h, read-out: MIC
[17] = Williopsis jadinii, 24 h, read-out: MIC
[18] = Aspergillus flavus, 24 h, read-out: MIC
[19] = Candida albicans, ATCC 76615, 24 h, read-out: MIC

Row | SMILES | MIC (Bacillus subtilis) [µM] | MIC (Micrococcus luteus) [µM] | MIC (Staphylococcus aureus [1]; [5]) [µM] | MIC (Escherichia coli [2]) [µM] | MIC (Escherichia coli [3]; [6]) [µM] | MIC (Pseudomonas aeruginosa) [µM] | MIC (Proteus vulgaris) [µM] | MIC (Pichia norvegensis) [µM] | MIC (Cyberlindnera jadinii) [µM] | MIC (Saccharomyces cerevisiae; [7]) [µM] | MIC (Aspergillus flavus) [µM] | MIC (Candida albicans) [µM] | MIC (Staphylococcus aureus [4]; [8]) [µM] | MIC (Bacillus subtilis; [9]) [µM] | MIC (Micrococcus luteus; [10]) [µM] | MIC (Escherichia coli [2]; [11]) [µM] | MIC (Shigella dysenteriae; [12]) [µM] | MIC (Pseudomonas aeruginosa; [13]) [µM] | MIC (Salmonella typhi; [14]) [µM] | MIC (Escherichia coli [3]) [µM] | further results
1 | COc1cc(-c2nc3ccccc3n2Cc2ccc(F)cc2)c2c(c1O)CN1CCc3cc4c(cc3C1C2)OCO4 (configuration not stated) | 20.1 (≈ 11 µg/mL) | 40.1 (≈ 22 µg/mL) | 60.2 (≈ 33.1 µg/mL) | 25.1 (≈ 13.8 µg/mL) | 100 (≈ 55.1 µg/mL) | 25.1 (≈ 13.8 µg/mL) | 25.1 (≈ 13.8 µg/mL) | 25.1 (≈ 13.8 µg/mL) | 60.2 (≈ 33.1 µg/mL) | 20.1 (≈ 11 µg/mL) | 50.2 (≈ 27.6 µg/mL) | 25.1 (≈ 13.8 µg/mL) | – | – | – | – | – | – | – | – | –
2 | COc1ccc(Cn2c(-c3cc(OC)c(O)c4c3CC3c5cc6c(cc5CCN3C4)OCO6)nc3ccccc32)cc1 (configuration not stated) | – | – | 47.5 (≈ 26.7 µg/mL) | – | 95 (≈ 53.4 µg/mL) | – | – | – | – | 38 (≈ 21.3 µg/mL) | – | – | 57 (≈ 32 µg/mL) | 19 (≈ 10.7 µg/mL) | 57 (≈ 32 µg/mL) | 38 (≈ 21.3 µg/mL) | 57 (≈ 32 µg/mL) | 38 (≈ 21.3 µg/mL) | 47.5 (≈ 26.7 µg/mL) | – | MIC (Proteus vulgaris; [15]): 47.5 µM (≈ 26.7 µg/mL); MIC (Pichia norvegensis; [16]): 57 µM (≈ 32 µg/mL); MIC (Cyberlindnera jadinii; [17]): 57 µM (≈ 32 µg/mL); MIC (Aspergillus flavus; [18]): 23.8 µM (≈ 13.4 µg/mL); MIC (Candida albicans; [19]): 38 µM (≈ 21.3 µg/mL)
3 | CCCCCCCCn1c(-c2cc(OC)c(O)c3c2CC2c4cc5c(cc4CCN2C3)OCO5)nc2ccccc21 (configuration not stated) | – | – | 14.4 (≈ 7.97 µg/mL) | – | 24.1 (≈ 13.3 µg/mL) | – | – | – | – | 96.3 (≈ 53.3 µg/mL) | – | – | 231 (≈ 128 µg/mL) | 57.8 (≈ 32 µg/mL) | 48.2 (≈ 26.7 µg/mL) | 116 (≈ 64 µg/mL) | 77.1 (≈ 42.7 µg/mL) | 38.5 (≈ 21.3 µg/mL) | 24.1 (≈ 13.3 µg/mL) | – | MIC (Proteus vulgaris; [15]): 9.6 µM (≈ 5.32 µg/mL); MIC (Pichia norvegensis; [16]): 4.8 µM (≈ 2.66 µg/mL); MIC (Cyberlindnera jadinii; [17]): 24.1 µM (≈ 13.3 µg/mL); MIC (Aspergillus flavus; [18]): 28.9 µM (≈ 16 µg/mL); MIC (Candida albicans; [19]): 28.9 µM (≈ 16 µg/mL)
4 | CCCn1c(-c2cc(OC)c(O)c3c2CC2c4cc5c(cc4CCN2C3)OCO5)nc2ccccc21 (configuration not stated) | – | – | 44.1 (≈ 21.3 µg/mL) | – | 110 (≈ 53.3 µg/mL) | – | – | – | – | 132 (≈ 64 µg/mL) | – | – | 55.2 (≈ 26.7 µg/mL) | 110 (≈ 53.3 µg/mL) | 110 (≈ 53.3 µg/mL) | 110 (≈ 53.3 µg/mL) | 265 (≈ 128 µg/mL) | 66.2 (≈ 32 µg/mL) | 27.6 (≈ 13.3 µg/mL) | – | MIC (Proteus vulgaris; [15]): 22.1 µM (≈ 10.7 µg/mL); MIC (Pichia norvegensis; [16]): 13.8 µM (≈ 6.67 µg/mL); MIC (Cyberlindnera jadinii; [17]): 27.6 µM (≈ 13.3 µg/mL); MIC (Aspergillus flavus; [18]): 66.2 µM (≈ 32 µg/mL); MIC (Candida albicans; [19]): 22.1 µM (≈ 10.7 µg/mL)
5 | O=C(N[C@H](CO)[C@H](O)c1ccc([N+](=O)[O-])cc1)C(Cl)Cl [CHLORAMPHENICOL] | – | – | 41.3 (≈ 13.3 µg/mL) | – | 66 (≈ 21.3 µg/mL) | – | – | – | – | – | – | – | 41.3 (≈ 13.3 µg/mL) | 82.5 (≈ 26.7 µg/mL) | 20.7 (≈ 6.69 µg/mL) | 82.5 (≈ 26.7 µg/mL) | 99 (≈ 32 µg/mL) | 99 (≈ 32 µg/mL) | 82.5 (≈ 26.7 µg/mL) | – | MIC (Proteus vulgaris; [15]): 99 µM (≈ 32 µg/mL)
6 | COc1cc(-c2nc3ccccc3n2CCCCCCn2c3ccccc3c3ccccc32)c2c(c1O)CN1CCc3cc4c(cc3C1C2)OCO4 (configuration not stated) | – | 741.1 (≈ 512 µg/mL) | – | – | – | – | 617.6 (≈ 427 µg/mL) | – | – | 741 (≈ 512 µg/mL) | 617.6 (≈ 427 µg/mL) | – | 618 (≈ 427 µg/mL) | 741 (≈ 512 µg/mL) | – | 618 (≈ 427 µg/mL) | – | 741 (≈ 512 µg/mL) | – | 617.6 (≈ 427 µg/mL) | MIC (Pichia norvegensis; [16]): 618 µM (≈ 427 µg/mL); MIC (Cyberlindnera jadinii; [17]): 618 µM (≈ 427 µg/mL); MIC (Candida albicans; [19]): 247 µM (≈ 171 µg/mL)
7 | COc1cc(-c2nc3ccccc3n2Cc2cccc(F)c2)c2c(c1O)CN1CCc3cc4c(cc3C1C2)OCO4.Cl (configuration not stated) | 88.5 | 70.8 | – | 70.8 | – | 212.4 | 88.5 | 70.8 | 106.2 | – | 88.5 | 70.8 | – | – | – | – | – | – | – | 141.6 | MIC (Staphylococcus aureus [1]): 70.8 µM; MIC (Saccharomyces cerevisiae): 35.4 µM
8 | COc1cc(-c2nc3ccccc3n2CCCCCCn2c3ccccc3c3ccccc32)c2c(c1O)CN1CCc3cc4c(cc3C1C2)OCO4.Cl (configuration not stated) | 704 | 293.3 | – | 469.3 | – | 469.3 | 88 | 352 | 469.3 | – | 293.3 | 176 | – | – | – | – | – | – | – | 88 | MIC (Staphylococcus aureus [4]): 586.7 µM; MIC (Staphylococcus aureus [1]): 146.7 µM; MIC (Shigella dysenteriae): 146.7 µM; MIC (Salmonella typhi): 73.3 µM; MIC (Saccharomyces cerevisiae): 469.3 µM
9 | COc1cc(-c2nc3ccccc3n2Cc2ccccc2F)c2c(c1O)CN1CCc3cc4c(cc3C1C2)OCO4.Cl (configuration not stated) | 33.5 | 20.9 | – | 20.9 | – | 67 | 20.9 | 10.5 | 12.6 | – | 803.8 | 20.9 | – | – | – | – | – | – | – | 20.9 | MIC (Shigella dysenteriae): 50.2 µM; MIC (Salmonella typhi): 6.3 µM; MIC (Saccharomyces cerevisiae): 83.8 µM
10 | COc1cc(-c2nc3ccccc3n2Cc2ccc(F)cc2)c2c(c1O)CN1CCc3cc4c(cc3C1C2)OCO4.Cl (configuration not stated) | 182 | 182 | – | 182 | – | 182 | 182 | 218.4 | 182 | – | 182 | 182 | – | – | – | – | – | – | – | 182 | MIC (Staphylococcus aureus [1]): 109.2 µM; MIC (Shigella dysenteriae): 145.6 µM; MIC (Saccharomyces cerevisiae): 36.4 µM
